Measured values from ChEMBL document CHEMBL4689842, “EUbOPEN Chemogenomics Library wave 1” (2021).

System: HEK-293T
Test: Multiplex assay against HEK293T;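 as to Population Tubulin-Different-Phenotype (%): share of the cells with healthy nuclei that show this phenotype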
Format: toxicity, cell-based
Conditions: human
Procedure, shortened: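 Cells stained live at seeding with Hoechst33342, BioTracker Green Microtubule Cytoskeleton Dye, MitoTracker Red and Annexin V Alexa Fluor 680 were imaged on a CQ1 microscope at 37°C and 5% CO2 after compound addition. Their classification by CellPathfinder machine-learning gating ran from Hoechst high-intensity objects versus normal cells, to healthy, pyknosed or fragmented nuclei among normal cells, to mitotic or apoptotic among pyknosed cells. Tubulin, mitochondrial-mass and membrane-permeability phenotypes are per cents of healthy-nucleus cells.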

[1] = 12 h, 1 µM, compound concentration 1 uM, replicate 1
[2] = 12 h, 1 µM, compound concentration 1 uM, replicate 2
[3] = 12 h, 10 µM, compound concentration 10 uM, replicate 1
[4] = 12 h, 10 µM, compound concentration 10 uM, replicate 2
[5] = 24 h, 1 µM, compound concentration 1 uM, replicate 1
[6] = 24 h, 1 µM, compound concentration 1 uM, replicate 2
[7] = 24 h, 10 µM, compound concentration 10 uM, replicate 1
[8] = 24 h, 10 µM, compound concentration 10 uM, replicate 2
[9] = 48 h, 1 µM, compound concentration 1 uM, replicate 1
[10] = 48 h, 1 µM, compound concentration 1 uM, replicate 2
[11] = 48 h, 10 µM, compound concentration 10 uM, replicate 1
[12] = 48 h, 10 µM, compound concentration 10 uM, replicate 2

SMILES: CC(C)c1cc(Nc2nc(N3CCC[C@H](N)C3)ncc2C(N)=O)cc(C(C)C)n1
- Population Apoptotic (%) [1]: 61%
- Population Fragmented Nuclei (%) [1]: 9%
- Population Healthy Nuclei (%) [1]: 30%
- Population Hoechst High Intensity Objects (%) [1]: 11%
- Population Membrane Permeable-Phenotype (%) [1]: 9%
- Population Mitochondria Different-Phenotype (%) [1]: 95%
- Population Mitotic Cells (%) [1]: 38%
- Population Normal (%) [1]: 88%
- Population Pyknosed Nuclei (%) [1]: 60%
- Population Tubulin-Different-Phenotype (%) [1]: 100%
- Total Cell Count [1]: 225
- Population Apoptotic (%) [2]: 52%
- Population Fragmented Nuclei (%) [2]: 5%
- Population Healthy Nuclei (%) [2]: 26%
- Population Hoechst High Intensity Objects (%) [2]: 7%
- Population Membrane Permeable-Phenotype (%) [2]: 8%
- Population Mitochondria Different-Phenotype (%) [2]: 91%
- Population Mitotic Cells (%) [2]: 47%
- Population Normal (%) [2]: 92%
- Population Pyknosed Nuclei (%) [2]: 68%
- Population Tubulin-Different-Phenotype (%) [2]: 97%
- Total Cell Count [2]: 140
- Population Apoptotic (%) [3]: 88%
- Population Healthy Nuclei (%) [3]: 6%
- Population Hoechst High Intensity Objects (%) [3]: 18%
- Population Membrane Permeable-Phenotype (%) [3]: 0%
- Population Mitochondria Different-Phenotype (%) [3]: 93%
- Population Mitotic Cells (%) [3]: 11%
- Population Normal (%) [3]: 81%
- Population Pyknosed Nuclei (%) [3]: 86%
- Population Tubulin-Different-Phenotype (%) [3]: 43%
- Total Cell Count [3]: 313
- Population Apoptotic (%) [4]: 64%
- Population Fragmented Nuclei (%) [4]: 7%
- Population Healthy Nuclei (%) [4]: 5%
- Population Hoechst High Intensity Objects (%) [4]: 5%
- Population Membrane Permeable-Phenotype (%) [4]: 10%
- Population Mitochondria Different-Phenotype (%) [4]: 90%
- Population Mitotic Cells (%) [4]: 35%
- Population Normal (%) [4]: 94%
- Population Pyknosed Nuclei (%) [4]: 87%
- Population Tubulin-Different-Phenotype (%) [4]: 40%
- Total Cell Count [4]: 206
- Population Apoptotic (%) [5]: 65%
- Population Fragmented Nuclei (%) [5]: 8%
- Population Healthy Nuclei (%) [5]: 28%
- Population Hoechst High Intensity Objects (%) [5]: 14%
- Population Membrane Permeable-Phenotype (%) [5]: 5%
- Population Mitochondria Different-Phenotype (%) [5]: 94%
- Population Mitotic Cells (%) [5]: 34%
- Population Normal (%) [5]: 85%
- Population Pyknosed Nuclei (%) [5]: 63%
- Population Tubulin-Different-Phenotype (%) [5]: 91%
- Total Cell Count [5]: 234
- Population Apoptotic (%) [6]: 62%
- Population Fragmented Nuclei (%) [6]: 9%
- Population Healthy Nuclei (%) [6]: 40%
- Population Hoechst High Intensity Objects (%) [6]: 5%
- Population Membrane Permeable-Phenotype (%) [6]: 9%
- Population Mitochondria Different-Phenotype (%) [6]: 89%
- Population Mitotic Cells (%) [6]: 37%
- Population Normal (%) [6]: 94%
- Population Pyknosed Nuclei (%) [6]: 49%
- Population Tubulin-Different-Phenotype (%) [6]: 96%
- Total Cell Count [6]: 170
- Population Apoptotic (%) [7]: 90%
- Population Fragmented Nuclei (%) [7]: 14%
- Population Healthy Nuclei (%) [7]: 2%
- Population Hoechst High Intensity Objects (%) [7]: 22%
- Population Membrane Permeable-Phenotype (%) [7]: 0%
- Population Mitochondria Different-Phenotype (%) [7]: 100%
- Population Mitotic Cells (%) [7]: 9%
- Population Normal (%) [7]: 77%
- Population Pyknosed Nuclei (%) [7]: 82%
- Population Tubulin-Different-Phenotype (%) [7]: 28%
- Total Cell Count [7]: 321
- Population Apoptotic (%) [8]: 89%
- Population Fragmented Nuclei (%) [8]: 11%
- Population Healthy Nuclei (%) [8]: 15%
- Population Hoechst High Intensity Objects (%) [8]: 8%
- Population Membrane Permeable-Phenotype (%) [8]: 10%
- Population Mitochondria Different-Phenotype (%) [8]: 40%
- Population Mitotic Cells (%) [8]: 10%
- Population Normal (%) [8]: 91%
- Population Pyknosed Nuclei (%) [8]: 72%
- Population Tubulin-Different-Phenotype (%) [8]: 70%
- Total Cell Count [8]: 206
- Population Apoptotic (%) [9]: 72%
- Population Fragmented Nuclei (%) [9]: 13%
- Population Healthy Nuclei (%) [9]: 39%
- Population Hoechst High Intensity Objects (%) [9]: 15%
- Population Membrane Permeable-Phenotype (%) [9]: 2%
- Population Mitochondria Different-Phenotype (%) [9]: 85%
- Population Mitotic Cells (%) [9]: 27%
- Population Normal (%) [9]: 84%
- Population Pyknosed Nuclei (%) [9]: 46%
- Population Tubulin-Different-Phenotype (%) [9]: 95%
- Total Cell Count [9]: 246
- Population Apoptotic (%) [10]: 66%
- Population Fragmented Nuclei (%) [10]: 7%
- Population Healthy Nuclei (%) [10]: 55%
- Population Hoechst High Intensity Objects (%) [10]: 7%
- Population Membrane Permeable-Phenotype (%) [10]: 3%
- Population Mitochondria Different-Phenotype (%) [10]: 81%
- Population Mitotic Cells (%) [10]: 33%
- Population Normal (%) [10]: 92%
- Population Pyknosed Nuclei (%) [10]: 36%
- Population Tubulin-Different-Phenotype (%) [10]: 96%
- Total Cell Count [10]: 213
- Population Apoptotic (%) [11]: 71%
- Population Fragmented Nuclei (%) [11]: 22%
- Population Healthy Nuclei (%) [11]: 2%
- Population Hoechst High Intensity Objects (%) [11]: 17%
- Population Membrane Permeable-Phenotype (%) [11]: 0%
- Population Mitochondria Different-Phenotype (%) [11]: 100%
- Population Mitotic Cells (%) [11]: 28%
- Population Normal (%) [11]: 82%
- Population Pyknosed Nuclei (%) [11]: 74%
- Population Tubulin-Different-Phenotype (%) [11]: 57%
- Total Cell Count [11]: 341
- Population Apoptotic (%) [12]: 92%
- Population Fragmented Nuclei (%) [12]: 23%
- Population Healthy Nuclei (%) [12]: 26%
- Population Hoechst High Intensity Objects (%) [12]: 7%
- Population Membrane Permeable-Phenotype (%) [12]: 13%
- Population Mitochondria Different-Phenotype (%) [12]: 64%
- Population Mitotic Cells (%) [12]: 7%
- Population Normal (%) [12]: 92%
- Population Pyknosed Nuclei (%) [12]: 50%
- Population Tubulin-Different-Phenotype (%) [12]: 91%
- Total Cell Count [12]: 182
- Population Apoptotic (%) (replicate 1): 30%
- Population Fragmented Nuclei (%) (replicate 1): 5%
- Population Healthy Nuclei (%) (replicate 1): 23%
- Population Hoechst High Intensity Objects (%) (replicate 1): 12%
- Population Membrane Permeable-Phenotype (%) (replicate 1): 0%
- Population Mitochondria Different-Phenotype (%) (replicate 1): 74%
- Population Mitotic Cells (%) (replicate 1): 69%
- Population Normal (%) (replicate 1): 87%
- Population Pyknosed Nuclei (%) (replicate 1): 71%
- Population Tubulin-Different-Phenotype (%) (replicate 1): 3%
